{"source": "paper PMC3861362", "about": "(Clinical Pharmacology : Advances and Applications, 2013)", "key": {"[1]": {"format": "in vivo, human (healthy Chinese subjects)", "conditions": "for CL renal: plasma and urine, CLR"}, "bovine factor Xa": {"target": "bovine factor Xa (Bos taurus, UniProt P00743)", "sequence (P00743 234-492 limits assumed)": "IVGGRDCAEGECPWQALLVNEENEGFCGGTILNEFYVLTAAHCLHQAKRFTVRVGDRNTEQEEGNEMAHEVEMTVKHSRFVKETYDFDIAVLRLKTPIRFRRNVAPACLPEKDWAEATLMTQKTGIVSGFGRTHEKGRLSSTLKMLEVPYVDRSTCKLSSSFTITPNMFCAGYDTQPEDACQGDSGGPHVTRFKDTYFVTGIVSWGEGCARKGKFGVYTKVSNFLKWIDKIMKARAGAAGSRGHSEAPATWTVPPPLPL", "sequence (P00743 41-180 partner limits assumed)": "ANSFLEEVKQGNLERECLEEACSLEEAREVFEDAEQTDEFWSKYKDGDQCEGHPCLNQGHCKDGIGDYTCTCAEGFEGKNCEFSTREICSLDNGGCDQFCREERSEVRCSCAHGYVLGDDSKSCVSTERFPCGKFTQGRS", "test": "Plasma anti-Xa activity by chromogenic assay after apixaban dosing", "format": "in vivo"}, "[2]": {"format": "in vivo, human (healthy Chinese subjects)", "outline": "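Dosing was 10 mg once on day 1, then 10 mg twice daily for 6 d, ending with the morning dose on day 9. Subjects were confined to the facility throughout and monitored for adverse events, with physical examinations, vital signs, ECGs and clinical laboratory tests.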"}, "[3]": {"conditions": "cited from earlier work"}, "P-glycoprotein": {"tested_on": "P-glycoprotein", "conditions": "cited from earlier work"}, "[4]": {"tested_on": "breast cancer resistance protein", "conditions": "cited from earlier work"}, "CYP3A4": {"tested_on": "CYP3A4", "conditions": "minor contribution from other CYP enzymes; cited from earlier work"}, "[5]": {"conditions": "multiple doses 10 mg twice daily, one of twelve subjects"}}, "note": "“Also recorded” adds a separate entry of the source. Where two headings read alike, the source gives them in different places."}
{"smiles": "COc1ccc(-n2nc(C(N)=O)c3c2C(=O)N(c2ccc(N4CCCCC4=O)cc2)CC3)cc1", "note": "[apixaban]", "values": [{"measurement": "CL renal", "setting": "[1]; human, oral, 10 mg, Mean (SD), multiple doses 10 mg twice daily, day 9, n=12", "value": 20, "unit": "mL/min"}, {"measurement": "CL renal", "setting": "[1]; human, po, 10 mg, Mean (SD), single 10 mg oral dose, day 1, n=12", "value": 19.5, "unit": "mL/min"}, {"measurement": "Tmax", "setting": "[1]; human, plasma, oral, 10 mg, Tmax, Median (min, max), multiple doses 10 mg twice daily, day 9, n=12", "value": 3.5, "unit": "h"}, {"measurement": "half-life", "setting": "[1]; human, plasma, oral, 10 mg, t½, Mean (SD), multiple doses 10 mg twice daily, day 9, n=12", "value": 10.8, "unit": "h"}, {"measurement": "AUC(0-inf)", "setting": "[1]; human, plasma, po, 10 mg", "value": 2.31, "unit": "µg·h/mL"}, {"measurement": "AUC(0-t)", "setting": "[1]; human, plasma, po, 10 mg", "value": 2.27, "unit": "µg·h/mL"}, {"measurement": "Cmax", "setting": "[1]; human, plasma, po, 10 mg", "value": 0.234, "unit": "µg/mL"}, {"measurement": "time at which steady-state conditions were achieved", "setting": "[1]; multiple doses 10 mg twice daily", "value": "by the third day of multiple-dose administration"}, {"measurement": "t½, Mean (SD)", "setting": "[1]; single 10 mg oral dose, day 1, n=12", "value": "11.4 (3.6) hours"}, {"measurement": "maximum anti-Xa activity, mean (SD)", "setting": "bovine factor Xa; day 9, at 3 hours (peak apixaban concentration), 10 mg twice daily, low-molecular-weight heparin units", "value": "5.57 (SD, 1.54) IU/mL"}, {"measurement": "minimum anti-Xa activity, mean (SD)", "setting": "bovine factor Xa; day 9, at 12 hours (trough apixaban concentration), 10 mg twice daily, low-molecular-weight heparin units", "value": "1.94 (SD, 0.54) IU/mL"}, {"measurement": "relationship between anti-Xa activity and plasma apixaban concentration", "setting": "bovine factor Xa; single and multiple doses", "value": "appears to be linear; also recorded: direct linear relationship"}, {"measurement": "severity of adverse events after multiple-dose administration", "setting": "[2]; 10 mg twice daily", "value": "mild"}, {"measurement": "overall safety and tolerability", "setting": "[2]; healthy Chinese subjects, 10 mg single and twice-daily doses", "value": "safe and well tolerated"}, {"measurement": "subjects with elevated alanine aminotransferase (ALT)", "setting": "[2]; [5]", "value": 8, "unit": "%"}, {"measurement": "subjects with microscopic hematuria", "setting": "[2]; [5]", "value": 8, "unit": "%"}, {"measurement": "subjects with positive fecal blood", "setting": "[2]; [5]", "value": 8, "unit": "%"}, {"measurement": "adverse events after single dose", "setting": "[2]; single-dose apixaban 10 mg", "value": "No adverse events"}, {"measurement": "changes in vital signs, physical examinations, or ECGs", "setting": "[2]; whole study", "value": "No clinically significant changes"}, {"measurement": "deaths, serious adverse events, discontinuations, bleeding-related adverse events", "setting": "[2]; whole study, 10 mg single and twice-daily doses, n=12", "value": "no bleeding-related adverse events reported; also recorded: no deaths, other serious adverse events, adverse events leading to discontinuation, or clinically significant bleeding-related adverse events"}, {"measurement": "CLR", "setting": "[3]; Japanese and non-Asian subjects, ref previous studies", "value": "0.49 to 1.07", "unit": "L/h"}, {"measurement": "oral bioavailability", "setting": "[3]", "value": "~ 50%"}, {"measurement": "share of total clearance via the kidneys", "setting": "[3]", "value": 27, "unit": "%"}, {"measurement": "mean elimination t½", "setting": "[3]; healthy Western subjects", "value": "approximately 12 hours"}, {"measurement": "share of dose undergoing oxidative metabolism", "setting": "[3]; oral administration", "value": "~ 25%"}, {"measurement": "time to Cmax after oral administration", "setting": "[3]; oral administration", "value": "~ 3 hours"}, {"measurement": "time to Cmax", "setting": "[3]; white and Japanese subjects", "value": "2 to 4", "unit": "h"}, {"measurement": "P-glycoprotein substrate", "setting": "P-glycoprotein", "value": "substrate"}, {"measurement": "breast cancer resistance protein substrate", "setting": "[4]", "value": "substrate"}, {"measurement": "enzyme mediating oxidative metabolism", "setting": "CYP3A4", "value": "primarily mediated via CYP3A4"}]}
